EBNA-1 inh: blocks EBNA-1 binding to DNA. EBNA-1 DNA binding, fluorescence polarization. inhibition, % at 14.8 µM. actives 0.34% (n = 300,000); in the data active = inhibition above about 28%
Fh CTSL1 inh: blocks F. hepatica cathepsin L1 in PFM18AAP counter-screen | recombinant F. hepatica cathepsin L1, Z-Leu-Arg-MCA fluorescence | inhibition, % at 5.96 µM | actives 0.49% (n = 300,000) | AID 1906;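 active = inhibition above the mean of all tested compounds plus 3 SD, set per screening campaign, cut at about 17% in these data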
NS3 helicase inh: inhibitors of Hepatitis C virus NS3 helicase; inhibition, % at 10.9 µM; NS3 helicase DNA unwinding, Cy5 molecular beacon fluorescence; actives 0.56% (n = 290,000);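 active = inhibition above the mean of all tested compounds plus 3 SD, set per campaign, cut at about 35% in these data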
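Control set: DMSO versus 110 µM thioflavine S; Material: NS3 helicase fragment of HCV; Measured by: Cy5 fluorescence at 0 and 60 min, beacon hairpin quenching; Read-out basis: percent inhibition from t60/t0 fluorescence ratio; Times: reaction time 60 min, 25 °C; Repeats: single replicate; Compound dosing: single dose, 10.9 µM nominal final, DMSO 0.8% final.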
ZTA DNA inh: counter-screen for EBNA-1 inhibitors: inhibitors of Epstein-Barr virus ZTA. actives 0.15% (n = 320,000). ZTA-DNA binding, fluorescence polarization. inhibition, % at 11 µM. P03206; in the data active = inhibition above about 33%
Target sequence (P03206 whole entry, looked up): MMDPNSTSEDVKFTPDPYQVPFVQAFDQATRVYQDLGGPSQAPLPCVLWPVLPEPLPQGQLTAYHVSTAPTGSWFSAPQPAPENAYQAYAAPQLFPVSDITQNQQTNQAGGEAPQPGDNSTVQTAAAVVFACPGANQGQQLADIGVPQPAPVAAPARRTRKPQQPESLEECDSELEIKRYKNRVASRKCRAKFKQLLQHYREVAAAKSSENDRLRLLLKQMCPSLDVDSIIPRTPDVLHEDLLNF
Large screens that a line does not name were inactive. In the library only some 1.4% were active in any assay of this set; here they are far more common.

COc1ccc(N(C)C(=O)c2ccc3nc(-c4ccccc4)c(-c4ccccc4)nc3c2)cc1	none
Cc1cc(CNC(=O)c2cccnc2Cl)c2ccccc2n1	Fh CTSL1 inh 18
COc1cc(C(c2sc3ncnn3c2O)N2CCN(c3ccccc3F)CC2)cc(OC)c1OC (centres undefined)	none
O=C(NCCCO)Nc1ccc2nc(-c3ccco3)c(-c3ccco3)nc2c1	ZTA DNA inh 58.0
O=c1[nH]c(=O)n(-c2cc(Br)c(O)c(Br)c2)cc1Br	Fh CTSL1 inh 33
CCc1ccc(CNc2ccc(O)cc2)cc1	Fh CTSL1 inh 105
Cc1ccc(C(=O)OCC(=O)NC2CCCc3ccccc32)o1 (centres undefined)	none (no result: EBNA-1 inh, Fh CTSL1 inh, NS3 helicase inh)
Cc1ccc(OCC(=O)N/N=C\c2ccc(C)o2)c(C)c1	none
O=C(Nc1ccnn1C1CCN(CCCc2ccccc2)CC1)c1ccccc1	none
C#Cc1cccc(-n2nnc(C(=O)OC)c2-c2ccccc2)c1	none
CCOc1ccc(CNc2ccc(N3CCCC3)cc2)cc1	EBNA-1 inh 79.0, ZTA DNA inh 85.8
CCOc1ccccc1NC(=S)N1CCN(c2ccccc2F)CC1	none (no result: EBNA-1 inh, Fh CTSL1 inh, ZTA DNA inh)
Cc1cc(=O)[nH]c(N2CCN(C(c3ccccc3)c3ccccc3)CC2)n1	none
COc1ccc(C(=O)NC(=S)NC(C)c2ccccc2)cc1 (centres undefined)	none (no result: NS3 helicase inh)
Cc1ccc(C(=O)Nc2nc(-c3ccc([N+](=O)[O-])cc3)cs2)o1	none
CCc1ccccc1NC(=S)N(CCCN1CCOCC1)Cc1ccccn1	ZTA DNA inh 81.8
COc1cccc(N/C(SC)=C(/C#N)C(=O)NCc2cccs2)c1	none
Cc1ccc2c(c1)c1c3n2CCN(C(=O)CN2CCN(C)CC2)C3CCC1 (centres undefined)	none
Cc1cc(C)c(S(=O)(=O)/N=C2\C=C(Nc3ccc(C(=O)O)cc3)C(=O)c3ccccc32)c(C)c1	Fh CTSL1 inh 25.1
COc1cc(CNc2ccc(N3CCOCC3)cc2)cc(Br)c1OC	none
CC(C)(C)Nc1nc(SCc2ccccc2)nc(N2CCOCC2)n1	Fh CTSL1 inh 18.6
CCOC(=O)c1ccc(-n2ccnc2)c(NC(=O)c2ccc(Cl)cc2)c1	none
Cc1ccc2c(c1)c(=O)c1c3n2CCN(C(=O)CCl)C3CC1 (centres undefined)	Fh CTSL1 inh 77.5
O=C(Nc1sc2c(c1C(=O)N1CCOCC1)CCCCC2)c1cccnc1	Fh CTSL1 inh 18.9
C=CCN1CN(S(=O)(=O)c2cccc(Cl)c2)c2nc3ccccc3nc21	Fh CTSL1 inh 17
Cc1ccc(C(=O)NCCCNC(=O)c2ccco2)cc1	none
Cc1ccnc(NC(NC(=O)C(C)C)(C(F)(F)F)C(F)(F)F)c1	none
CCOC1=C/C(=C/c2c(N)n3nc(-c4ccccc4)sc3nc2=O)C=CC1=O	none (no result: EBNA-1 inh, Fh CTSL1 inh, ZTA DNA inh)
CCc1ccccc1NC(=O)C(C#N)Cc1cccnc1 (centres undefined)	none
CC(=O)n1cc(/C=N/NC(N)=S)c2ccccc21	Fh CTSL1 inh 94.7
CC(C)(C)C1CCC(=NNC(=S)Nc2cccnc2)CC1 (centres undefined)	Fh CTSL1 inh 19
Cc1ccccc1N/C(SCc1ccc(Cl)cc1)=C(/C#N)C(=O)NCc1ccco1	none
Cc1cc(C)cc(NC(=O)/C(C#N)=C/c2cn(CC(=O)NCc3ccco3)c3ccccc23)c1	EBNA-1 inh 39.8
NC(=O)c1ccc(N=Cc2c(O)ccc3ccccc23)cc1	none (no result: NS3 helicase inh)
O=C1NC(Cc2ccccc2)C(=O)N1CC(=O)N1CCCc2ccccc21 (centres undefined)	none
Cc1oc(=O)c(NC(=O)c2ccc(Cl)cc2)cc1C(=O)c1ccccc1	Fh CTSL1 inh 19.5
Cc1ccc(NC(=O)c2cc(-c3ccco3)on2)cc1C	Fh CTSL1 inh 21.2
CCC(=O)Oc1oc(-c2ccccc2)nc1C=Nc1ccccc1OC	Fh CTSL1 inh 24.8
CCOC(=O)c1[nH]c2c(c1C)C(=O)CC(c1ccco1)C2 (centres undefined)	none
Cc1nc(SCC(=O)NCc2ccc3c(c2)OCO3)c(C#N)c2c1CCCC2	Fh CTSL1 inh 20.8
Cc1cc(C(=O)NCc2ccccc2Cl)c2ccccc2n1	none
CCc1ccccc1NC(=S)N1CCN(c2ccccc2F)CC1	Fh CTSL1 inh 19
c1ccc(Nc2nc(CSc3ncn[nH]3)cs2)cc1	Fh CTSL1 inh 35.0
CC(C)c1onc(C(=O)N(C)Cc2ccccc2)c1[N+](=O)[O-]	ZTA DNA inh 39.0
Nc1ccc(Sc2cc(Cl)nc(N)n2)cc1	none
CC(C)CC(NC(=O)C(NC(=O)OC(C)(C)C)C(C)C)C(=O)N1CCCC1C(N)=O (centres undefined)	Fh CTSL1 inh 18.4
NC(=S)NC1CCS(=O)(=O)C1 (centres undefined)	Fh CTSL1 inh 24
COc1ccc(-n2c(C)cc(/C=C3\SC(=S)NC3=O)c2C)cc1	none
COc1ccc(C2Nc3cccc4cccc(c34)N2)cc1	none
CN(C1=C(NC(=O)c2ccccc2)C(=O)c2ccccc2C1=O)C1CCS(=O)(=O)C1 (centres undefined)	Fh CTSL1 inh 22
C=CCn1c(=NC(=O)c2sc3ccccc3c2Cl)sc2cc(S(N)(=O)=O)ccc21	EBNA-1 inh 31.0
Cc1ccc(/C=C\c2nccc3c2[nH]c2ccccc23)cc1	none
CC(=O)n1cc(/C=N/NC(=O)c2ccccc2O)c2ccccc21	none
NS(=O)(=O)c1ccc(Oc2ccc(S(N)(=O)=O)cc2)cc1	Fh CTSL1 inh 17
CCc1ccccc1N(C(C)=O)c1nc(CN=C=S)cs1	none
CC1=NOC(=O)/C1=C\c1ccc(-c2ccc(Cl)cc2Cl)o1	NS3 helicase inh 37 (no result: EBNA-1 inh, Fh CTSL1 inh, ZTA DNA inh)
COc1cccc(C(=O)NCc2ccc3c(c2)cc(C)n3C)c1	none
Cc1ccc(NC2=C(Cl)C(=O)OC2OC(=O)c2ccco2)cc1C (centres undefined)	Fh CTSL1 inh 54
CC(=O)Nc1ccc(N/C=C/C(=O)c2ccco2)cc1	none
O=C(N[C@@H](Cc1ccccc1)C(=O)CCl)OCc1ccccc1	Fh CTSL1 inh 69.2 (no result: NS3 helicase inh)
O=C(CCl)NC1CCCc2ccccc21 (centres undefined)	Fh CTSL1 inh 27
CC(=O)c1cc(NC(=O)c2ccccc2)c(=O)oc1C	none
O=C(Nn1cnnc1)c1cc2cc(Br)ccc2oc1=O	none
Cc1cc(C)c(/C([O-])=C(/C(=S)Nc2ccc(SC(F)F)cc2)[n+]2ccccc2)cc1C	none
CC(=O)Nc1ccc(NC(=O)/C=C/c2ccc3c(c2)OCO3)cc1	none
O=C(Nc1nnc(S(=O)(=O)N2CCCC2)s1)c1ccccc1Br	Fh CTSL1 inh 80.6
O=C(O)C1CC=CCC1C(=O)N1CCCC1 (centres undefined)	Fh CTSL1 inh 18
CCOc1cc(CNc2ccc(S(N)(=O)=O)cc2)cc(Cl)c1OC	none
C=CCS/C(N)=N\N=C\c1c(O)ccc2ccccc12	Fh CTSL1 inh 22.1
C=CCn1c(SCC(=O)Nc2cc(NC(C)=O)ccc2OC)nnc1-c1cccnc1	none
